In ChEMBL document CHEMBL1275447 (Antimicrob Agents Chemother, 2008):
Values after ≈ are worked out from the molar mass of the structure shown.

What was measured:
Pseudomonas aeruginosa [1] = assay: Antibacterial activity against Pseudomonas aeruginosa isolate 1062 by microdilution method; type: functional
Pseudomonas aeruginosa [2] = assay: Antibacterial activity against Pseudomonas aeruginosa isolate 1052 by microdilution method; type: functional
In short: (§1)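 CLSI broth microdilution in cation-adjusted Mueller-Hinton broth (20–25 mg/liter Ca, 10–12.5 mg/liter Mg). Standard inoculum 10⁵ CFU/ml, incubated in ambient air. Clinical hospital isolates.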

Pseudomonas aeruginosa [3] = assay: Antibacterial activity against Pseudomonas aeruginosa isolate 1082 by microdilution method; type: functional; in short: as §1
Pseudomonas aeruginosa [4] = assay: Antibacterial activity against Pseudomonas aeruginosa isolate 1036 by microdilution method; type: functional
Pseudomonas aeruginosa [5] = assay: Antibacterial activity against Pseudomonas aeruginosa isolate 944 by microdilution method; type: functional; in short: as §1
Pseudomonas aeruginosa [6] = assay: Antibacterial activity against Pseudomonas aeruginosa isolate 1006 by microdilution method; type: functional
[7] = fT>MIC in human infected with Pseudomonas aeruginosa isolate 1050 at 500 mg administered as 1 hr infusion; type: functional
[8] = fT>MIC in human infected with Pseudomonas aeruginosa isolate 1006 at 500 mg administered as 1 hr infusion; type: functional
[9] = fT>MIC in human infected with Pseudomonas aeruginosa isolate 968 at 500 mg administered as 1 hr infusion; type: functional
[10] = fT>MIC in human infected with Pseudomonas aeruginosa isolate 1052 at 500 mg administered as 4 hr infusion; type: functional
[11] = fT>MIC in human infected with Pseudomonas aeruginosa isolate 1036 at 500 mg administered as 4 hr infusion; type: functional
[12] = fT>MIC in human infected with Pseudomonas aeruginosa isolate 931 at 500 mg administered as 4 hr infusion; type: functional
[13] = fT>MIC in human infected with Pseudomonas aeruginosa isolate 896 at 500 mg administered as 4 hr infusion; type: functional
[14] = fT>MIC in human infected with Pseudomonas aeruginosa isolate 1006 at 500 mg administered as 4 hr infusion; type: functional
[15] = fT>MIC in neutropenic mouse infected with Pseudomonas aeruginosa isolate 869 at 500 mg administered as 1 hr infusion; type: functional
In short: (§2)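 Free-drug time above MIC simulated from one-compartment mouse serum PK (25.2% protein binding). The mice were cyclophosphamide-neutropenic and uranyl nitrate-renally impaired. Regimen was subcutaneous 10, 15, 2.5, 1.25, 0.5, 0.25 mg/kg at 0, 0.5, 2.5, 4, 5.5, 7 h, repeated every 8 h over 24 h.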

[16] = fT>MIC in neutropenic mouse infected with Pseudomonas aeruginosa isolate 979 at 500 mg administered as 1 hr infusion; type: functional; in short: as §2
[17] = fT>MIC in neutropenic mouse infected with Pseudomonas aeruginosa isolate 944 at 500 mg administered as 1 hr infusion; type: functional; in short: as §2
[18] = fT>MIC in neutropenic mouse infected with Pseudomonas aeruginosa isolate 1029 at 500 mg administered as 4 hr infusion; type: functional
[19] = fT>MIC in neutropenic mouse infected with Pseudomonas aeruginosa isolate 886 at 500 mg administered as 4 hr infusion; type: functional
In short: (§3)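 Mouse fT>MIC was modelled with first-order one-compartment serum PK and 25.2% binding. Mice were neutropenic (cyclophosphamide) with uranyl nitrate renal impairment. Subcutaneous doses were 5.5, 2.25, 4.5, 4.5, 4.5, 4.5, 0.75, 0.375 mg/kg at 0, 0.5, 1.5, 2.5, 3.5, 4.5, 6, 7.5 h per 8-h interval over 24 h.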

[20] = fT>MIC in neutropenic mouse infected with Pseudomonas aeruginosa isolate 1005 at 500 mg administered as 4 hr infusion; type: functional
[21] = fT>MIC in neutropenic mouse infected with Pseudomonas aeruginosa isolate 1052 at 500 mg administered as 4 hr infusion; type: functional; in short: as §3
[22] = fT>MIC in neutropenic mouse infected with Pseudomonas aeruginosa isolate 979 at 500 mg administered as 4 hr infusion; type: functional; in short: as §3
[23] = fT>MIC in neutropenic mouse infected with Pseudomonas aeruginosa isolate 1050 at 500 mg administered as 4 hr infusion; type: functional; in short: as §3
[24] = fT>MIC in neutropenic mouse infected with Pseudomonas aeruginosa isolate 1060 at 500 mg administered as 4 hr infusion; type: functional; in short: as §3
[25] = Tmax in Pseudomonas aeruginosa ATCC 27853 infected neutropenic ICR mouse at 10 mg/kg, sc administered as single dose 2 hrs postinfection by HPLC; type: ADME, organism-based; design: dose 10 mg/kg, route subcutaneous; details: in vivo
In short: (§4)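 Neutropenic mice (cyclophosphamide ip 150 and 100 mg/kg, 4 and 1 days before inoculation) with uranyl nitrate 5 mg/kg ip 3 days before, for renal impairment. Thigh infection with ATCC 27853 at 10⁶ CFU/ml, 0.1 ml per thigh. Single sc doses 2 h later. Intracardiac blood from 6–12 mice per time point, eight time points over 4 h. Serum assayed by HPLC (linear 0.5–40 μg/ml). One-compartment first-order fit.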

[26] = Elimination rate constant in Pseudomonas aeruginosa ATCC 27853 infected neutropenic ICR mouse at 150 mg/kg, sc administered as single dose 2 hrs postinfection; type: ADME, organism-based; design: dose 150 mg/kg, route subcutaneous; details: in vivo; in short: as §4
[27] = Clearance in Pseudomonas aeruginosa ATCC 27853 infected neutropenic ICR mouse at 50 mg/kg, sc administered as single dose 2 hrs postinfection; type: ADME, organism-based; design: dose 50 mg/kg, route subcutaneous; details: in vivo; in short: as §4
[28] = AUC in healthy human at 500 mg administered as 1 hr infusion; type: ADME, organism-based; details: plasma, iv

Q: Which MIC (Pseudomonas aeruginosa [1]) does the source give for C[C@@H](O)[C@H]1C(=O)N2C(C(=O)O)=C(S[C@@H]3CN[C@H](CNS(N)(=O)=O)C3)[C@H](C)[C@H]12 [DORIPENEM] here?
A: Its MIC is 0.5 mg/L (≈ 1.19 µM).

Q: What about the MIC (Pseudomonas aeruginosa [2]) of the same compound?
A: The MIC was 1 mg/L (≈ 2.38 µM).

Q: What about the MIC (Pseudomonas aeruginosa [3]) of the same compound?
A: The MIC was 1 mg/L (≈ 2.38 µM).

Q: What about the MIC (Pseudomonas aeruginosa [4]) of the same compound?
A: Its MIC is 2 mg/L (≈ 4.76 µM).

Q: And the MIC (Pseudomonas aeruginosa [5])?
A: The MIC was 4 mg/L (≈ 9.51 µM).

Q: And the MIC (Pseudomonas aeruginosa [6])?
A: Its MIC is 8 mg/L (≈ 19 µM).

Q: What about the “fT>MIC” value [7] of the same compound?
A: The value was 27.5%.

Q: What about the “fT>MIC” value [8] of the same compound?
A: The value was 17.5%.

Q: And the “fT>MIC” value [9]?
A: Its value is 7.5%.

Q: What about the fT>MIC [10] of the same compound?
A: Its fT>MIC is 80%.

Q: And the fT>MIC [11]?
A: Its fT>MIC is 65%.

Q: What about the fT>MIC [12] of the same compound?
A: The fT>MIC was 55%.

Q: What about the fT>MIC [13] of the same compound?
A: The fT>MIC was 0%.

Q: What about the fT>MIC [14] of the same compound?
A: The fT>MIC was 0%.

Q: And the fT>MIC [15]?
A: Its fT>MIC is 90%.

Q: And the fT>MIC [16]?
A: Its fT>MIC is 42.5%.

Q: And the fT>MIC [17]?
A: The fT>MIC was 30%.

Q: And the “fT>MIC” value [18]?
A: The value was 100%.

Q: What about the “fT>MIC” value [19] of the same compound?
A: The value was 100%.

Q: And the “fT>MIC” value [20]?
A: Its value is 82.5%.

Q: And the “fT>MIC” value [21]?
A: Its value is 82.5%.

Q: And the “fT>MIC” value [22]?
A: The value was 70%.

Q: What about the “fT>MIC” value [23] of the same compound?
A: The value was 52.5%.

Q: What about the “fT>MIC” value [24] of the same compound?
A: The value was 52.5%.

Q: And the Tmax [25]?
A: Its Tmax is 15 min.

Q: What about the k el at 2 h [26] of the same compound?
A: The k el at 2 h was 0.000433 s⁻¹.

Q: And the CL/F [27]?
A: The CL/F was 0.783 L/h/kg.

Q: What about the AUC at 1 h [28] of the same compound?
A: Its AUC at 1 h is 32.6 µg·h/mL.
